Data set [1] concerns Hepatocyte. As to the kind of experiment: Total drug uptake in sandwich-cultured human adult hepatocytes assessed per mg protein at 1 uM after 20 mins in absence of cyclosporine A by liquid scintillation counting method. The class given is ADME, cell-based. In outline: (§1)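 Sandwich-cultured hepatocytes received 1 µM radiolabeled test compound in HBSS at 37°C, with or without cyclosporine A, verapamil or rifampin. After an ice-cold wash, efflux was started with Ca2+/Mg2+-free HBSS for 20 min. Media and lysates were counted by liquid scintillation. Total uptake is expressed as pmol/mg protein (Bradford), mean ± S.D.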

Data set [2] has as its system Hepatocyte. Nature of the data set: Total drug uptake in sandwich-cultured human fetal hepatocytes assessed per mg protein at 1 uM after 20 mins in absence of rifampin by liquid scintillation counting method. The class given is ADME, cell-based. Summed up:
as §1

Data set [3] deals with Hepatocyte. Nature of the data set: Total drug uptake in sandwich-cultured human adult hepatocytes assessed per mg protein at 1 uM after 20 mins in absence of verapamil by liquid scintillation counting method. It is filed as ADME, cell-based. In outline: as §1
Data set [4] has as its system Hepatocyte. As to the kind of experiment: Total drug uptake in sandwich-cultured human fetal hepatocytes assessed per mg protein at 1 uM after 20 mins in presence of rifampin by liquid scintillation counting method. The class given is ADME, cell-based. Summed up:
as §1

In data set [5] the test system is Hepatocyte. As to the kind of experiment: Total drug uptake in sandwich-cultured human fetal hepatocytes assessed per mg protein at 1 uM after 20 mins in presence of verapamil by liquid scintillation counting method. It is filed as ADME, cell-based. Summed up: as §1
The test system of data set [6] is Hepatocyte. Nature of the data set: Total drug uptake in sandwich-cultured human adult hepatocytes assessed per mg protein at 1 uM after 20 mins in presence of cyclosporine A by liquid scintillation counting method. It is filed as ADME, cell-based. In outline: as §1
Data set [7] has as its system Hepatocyte. Nature of the data set: Total drug uptake in sandwich-cultured human adult hepatocytes assessed per mg protein at 1 uM after 20 mins in presence of verapamil by liquid scintillation counting method. It is filed as ADME, cell-based. In outline:
as §1

Data set [8] concerns Hepatocyte. Nature of the data set: Total drug uptake in sandwich-cultured human fetal hepatocytes assessed per mg protein at 1 uM after 20 mins in absence of cyclosporine A by liquid scintillation counting method. The class given is ADME, cell-based. Summed up: as §1
The subject of data set [9] is Hepatocyte. Nature of the data set: Total drug uptake in sandwich-cultured human fetal hepatocytes assessed per mg protein at 1 uM after 20 mins in absence of verapamil by liquid scintillation counting method. The class given is ADME, cell-based. In outline:
as §1

Data set [10] has as its system Hepatocyte. As to the kind of experiment: Total drug uptake in sandwich-cultured human adult hepatocytes assessed per mg protein at 1 uM after 20 mins in presence of rifampin by liquid scintillation counting method. It is filed as ADME, cell-based. Summed up:
as §1

For data set [11], the system named is Hepatocyte. As to the kind of experiment: Total drug uptake in sandwich-cultured human fetal hepatocytes assessed per mg protein at 1 uM after 20 mins in presence of cyclosporine A by liquid scintillation counting method. It is filed as ADME, cell-based. Summed up:
as §1

Data set [12] has as its system Hepatocyte. As to the kind of experiment: Total drug uptake in sandwich-cultured human adult hepatocytes assessed per mg protein at 1 uM after 20 mins in absence of rifampin by liquid scintillation counting method. It is filed as ADME, cell-based. Summed up:
as §1

The test system of data set [13] is Hepatocyte. Nature of the data set: Drug accumulation in sandwich-cultured human adult hepatocytes assessed per mg protein under Ca2+/Mg2+ conditions. The class given is ADME, cell-based.
Data set [14] concerns Hepatocyte. Nature of the data set: Drug accumulation in sandwich-cultured human adult hepatocytes assessed per mg protein under Ca2+/Mg2+ free conditions. The class given is ADME, cell-based.
The subject of data set [15] is Hepatocyte. As to the kind of experiment: Drug uptake in sandwich-cultured human fetal hepatocytes at 1 uM after 20 mins in presence of cold media at 4 degC by liquid scintillation counting method. It is filed as ADME, cell-based.
The subject of data set [16] is Hepatocyte. Nature of the data set: Drug accumulation in sandwich-cultured human fetal hepatocytes assessed per mg protein under Ca2+/Mg2+ free conditions. The class given is ADME, cell-based.
Data set [17] concerns Hepatocyte. As to the kind of experiment: Drug accumulation in sandwich-cultured human fetal hepatocytes assessed per mg protein under Ca2+/Mg2+ conditions. It is filed as ADME, cell-based.
Data set [18] concerns Hepatocyte. Nature of the data set: Drug uptake in sandwich-cultured human fetal hepatocytes at 1 uM after 20 mins in presence of warm media at 37 degC by liquid scintillation counting method. The class given is ADME, cell-based.
Data set [19] deals with T1, Bile salt export pump (Homo sapiens, UniProt O95342). Nature of the data set: Inhibition of ABCB11-mediated taurocholate total uptake in sandwich-cultured human fetal hepatocytes at >0.5 uM. The class given is ADME, cell-based, Hepatocyte. Summed up:
(§2)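 Sandwich-cultured hepatocytes (Matrigel overlay) were given 1 µM [3H]taurocholic acid in standard HBSS at 37°C, with or without increasing 17-OHPC or cyclosporine A (40 µM, positive control). Efflux was run in standard versus Ca2+/Mg2+-free HBSS, with inhibitor present. Canalicular efflux is the buffer difference, set to 100% in controls. Uptake was from scintillation counts normalized to Bradford protein. Triplicates; fetal n = 4, adult n = 6.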

Data set [20] in a line: Cmax in adult human plasma. It is filed as ADME, cell-free.
The test system of data set [21] is Hepatocyte. As to the kind of experiment: Drug excretion in sandwich-cultured human adult hepatocytes assessed as mean biliary index. It is filed as ADME, cell-based. Summed up:
(§3)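 Sandwich-cultured hepatocytes (Matrigel overlay, 0.233 mg/ml) were rinsed twice and equilibrated 10 min at 37°C in standard or Ca2+/Mg2+-free HBSS. 1 µM [3H]taurocholate or [3H]17-OHPC in standard HBSS was then added. Accumulation was measured by scintillation counting and normalized to Bradford protein. BEI = (accumulation with Ca/Mg − accumulation without)/accumulation with Ca/Mg × 100. Reported as mean ± S.D. across cultures.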

Data set [22] deals with T1, Bile salt export pump. As to the kind of experiment: Inhibition of ABCB11-mediated taurocholate efflux in sandwich-cultured human fetal hepatocytes at 0.5 to 10 uM. The class given is ADME, cell-based, Hepatocyte. Summed up:
as §2

Data set [23] has as its target T1, Bile salt export pump. Nature of the data set: Inhibition of ABCB11-mediated taurocholate total uptake in sandwich-cultured human adult hepatocytes at >50 uM. The class given is ADME, cell-based, Hepatocyte. Summed up:
as §2

In data set [24] the test system is Hepatocyte. As to the kind of experiment: Drug excretion in sandwich-cultured human fetal hepatocytes assessed as mean biliary index. It is filed as ADME, cell-based. In outline:
as §3

Data set [25] has as its target T1, Bile salt export pump. Nature of the data set: Inhibition of ABCB11-mediated taurocholate efflux in sandwich-cultured human adult hepatocytes at 5 to 100 uM. The class given is ADME, cell-based, Hepatocyte. Summed up: as §2
Data set [26] is described as follows: Cmax in human cord blood.
In data set [27] the test system is Hepatocyte. As to the kind of experiment: Drug uptake in sandwich-cultured human adult hepatocytes at 1 uM after 20 mins in presence of cold media at 4 degC by liquid scintillation counting method. It is filed as ADME, cell-based. In outline:
(§4)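 Sandwich-cultured hepatocytes were loaded for 20 min in standard HBSS containing 1 µM 17-OHPC and 1 µM TCA, at 37°C or at 4°C. Cells were washed ice-cold, and efflux was started with Ca2+/Mg2+-free HBSS at the matching temperature. Media and lysates were counted by liquid scintillation and normalized to protein. Triplicate treatments.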

The subject of data set [28] is Hepatocyte. Nature of the data set: Drug uptake in sandwich-cultured human adult hepatocytes at 1 uM after 20 mins in presence of warm media at 37 degC by liquid scintillation counting method. It is filed as ADME, cell-based. Summed up:
as §4

The values that follow come from ChEMBL document CHEMBL3526123, “Hepatobiliary disposition of 17-OHPC and taurocholate in fetal human hepatocytes: a comparison with adult human hepatocytes” (Drug Metab Dispos, 2013).

T1 sequence (O95342 whole entry): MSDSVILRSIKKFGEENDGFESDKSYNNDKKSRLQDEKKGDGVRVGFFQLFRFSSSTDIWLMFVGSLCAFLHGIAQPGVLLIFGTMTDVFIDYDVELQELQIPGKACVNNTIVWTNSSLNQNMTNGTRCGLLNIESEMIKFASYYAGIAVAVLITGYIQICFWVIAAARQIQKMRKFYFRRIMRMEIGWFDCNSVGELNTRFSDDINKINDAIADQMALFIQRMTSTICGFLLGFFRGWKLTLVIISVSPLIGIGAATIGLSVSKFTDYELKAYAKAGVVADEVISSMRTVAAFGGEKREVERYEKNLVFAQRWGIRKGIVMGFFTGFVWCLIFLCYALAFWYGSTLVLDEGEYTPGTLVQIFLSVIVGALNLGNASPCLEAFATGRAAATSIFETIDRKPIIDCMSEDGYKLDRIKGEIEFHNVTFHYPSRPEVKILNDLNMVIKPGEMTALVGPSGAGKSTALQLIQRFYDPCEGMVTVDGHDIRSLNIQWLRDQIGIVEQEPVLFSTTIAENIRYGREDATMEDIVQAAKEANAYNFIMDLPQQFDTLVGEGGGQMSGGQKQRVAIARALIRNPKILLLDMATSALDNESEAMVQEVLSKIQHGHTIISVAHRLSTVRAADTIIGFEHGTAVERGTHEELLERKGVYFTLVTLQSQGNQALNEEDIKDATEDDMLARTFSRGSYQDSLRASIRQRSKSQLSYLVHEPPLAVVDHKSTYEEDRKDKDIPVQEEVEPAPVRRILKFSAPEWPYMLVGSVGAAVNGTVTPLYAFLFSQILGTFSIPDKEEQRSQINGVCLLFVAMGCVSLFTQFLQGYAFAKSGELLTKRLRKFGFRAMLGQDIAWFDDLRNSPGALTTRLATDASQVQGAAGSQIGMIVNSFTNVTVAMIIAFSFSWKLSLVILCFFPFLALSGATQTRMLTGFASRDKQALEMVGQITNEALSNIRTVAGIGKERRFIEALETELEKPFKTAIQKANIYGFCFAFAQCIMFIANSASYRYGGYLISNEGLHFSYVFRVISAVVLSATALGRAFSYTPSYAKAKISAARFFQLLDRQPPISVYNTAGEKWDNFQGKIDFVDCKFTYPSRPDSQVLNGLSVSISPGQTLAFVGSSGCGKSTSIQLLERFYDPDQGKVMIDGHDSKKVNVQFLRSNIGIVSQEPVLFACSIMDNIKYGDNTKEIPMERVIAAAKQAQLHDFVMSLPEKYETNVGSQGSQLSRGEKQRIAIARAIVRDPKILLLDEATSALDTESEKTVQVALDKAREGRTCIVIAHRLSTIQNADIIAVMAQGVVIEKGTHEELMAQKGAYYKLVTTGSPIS

Regarding `[3H]C1C2=CC(=O)C([3H])C([3H])[C@]2(C)[C@H]2CC[C@@]3(C)[C@@H](CC[C@]3(O[14C](=O)CCCCC)C(C)=O)[C@@H]2C1[3H]` (some centres undefined), the Drug uptake is on record as 476 pmol in data set [1]; 267 pmol in data set [2]; 341 pmol in data set [3]; 241 pmol in [4]; 281 pmol in data set [5]; 494 pmol in data set [6]. Besides, the Drug uptake was determined as 347 pmol in [7]; 284 pmol in [8]; 263 pmol in [9]; 565 pmol in data set [10]; 304 pmol in data set [11]; 611 pmol in data set [12].
Take `C[C@H](CCC(=O)NCCS(=O)(=O)O)[C@H]1CC[C@H]2[C@@H]3[C@H](O)C[C@@H]4C[C@H](O)CC[C@]4(C)[C@H]3C[C@H](O)[C@]12C` [TAUROCHOLIC ACID]: the Drug uptake in data set [13] is listed as 85 pmol; in data set [14] it was 21 pmol; in data set [15], “Not Active”; in data set [16], 23 pmol; in [17] it was 34 pmol; in data set [18], “Active”.
The Cmax is the maximum level reached in the sampled fluid or tissue. Take `CCCCCC(=O)O[C@]1(C(C)=O)CC[C@H]2[C@@H]3CCC4=CC(=O)CC[C@]4(C)[C@H]3CC[C@@]21C` [HYDROXYPROGESTERONE CAPROATE]: the Drug uptake in [13] is 680 pmol; in data set [14], 628 pmol; in data set [15] it was “Not Active”; in data set [16] it was 294 pmol; in [17], 320 pmol; in data set [18] it was “Active”. Moreover, the Drug uptake entry is given as “Not Active” in data set [27] and “Active” in data set [28]. The “inhibition (INH)” value in data set [19], in data set [22], in data set [23] and in [25] was “Active” each time. The highest concentration (Cmax) in [20] is 70 nM; in data set [26] it was 20 nM. The figures for the Drug excretion in [21] and in data set [24] were 6.2% and 7%, respectively.
